Experiments:
[1] = organism: Mus musculus; test: Effective dose required for […] in mice in rotarod test; type: functional
[2] = system: Mus musculus; test: Effective dose required to prevent convulsions in mice after iv administration of 70 mg/kg of metrazole compound in antipentylene tetrazole test; type: functional
Method in brief: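 Male CF-1 mice, 50–54 days old, tested by a modified Everett–Richards method. Metrazole 70 mg/kg is given iv, and convulsions are scored.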

[3] = molecular target: GABA-A receptor; anion channel; test: Displacement of [3H]diazepam binding in rat brain membranes; type: cell membranes

Row | Compound | ED50 [1] [mg/kg] | ED50 [2] [mg/kg] | IC50 [3] [nM]
1 | Clc1ccc2c(c1)C(c1ccccc1Cl)=NCc1cncnc1-2 | 1.4 | 0.59 | 1.7
2 | OC1N=C(c2ccccc2Cl)c2cc(Cl)ccc2-c2ncncc21 (centres undefined) | 4.8 | 0.74 | 6.4
3 | Oc1ccc(C2=NCc3cncnc3-c3ccc(Cl)cc32)c(Cl)c1 | > 1000 | > 100 | 100
4 | [O-][n+]1cnc2c(c1)CN=C(c1ccccc1Cl)c1cc(Cl)ccc1-2 | 4.9 | 0.65 | 1.25
5 | CN1C(=O)CN=C(c2ccccc2)c2cc(Cl)ccc21 [DIAZEPAM] | 2.6 | 1.4 | –

Reference: ChEMBL document CHEMBL1122391, “2-benzazepines. 6. Synthesis and pharmacological properties of the metabolites of 9-chloro-7-(2-chlorophenyl)-5H-pyrimido[5,4-d] [2]benzazepine” (J Med Chem, 1983)
